The results in this text go back to ChEMBL document CHEMBL1806465, “Synthesis and biological evaluation of 4-nitro-substituted 1,3-diaryltriazenes as a novel class of potent antitumor agents” (Eur J Med Chem, 2011).

The subject of experiment [1] is HeLa. Put plainly: Cell cycle arrest in human HeLa cells assessed as accumulation at G2/M phase at 21 uM after 24 hrs by propidium iodide staining -based flow cytometry (reference value: 11.7 %). It counts as functional. In short, it runs like this:
(§1)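 HeLa seeded at 100 000 cells/well, treated next day with 0.78, 7 or 21 µM for 24, 48 or 72 h. Adherent plus floating cells collected, PBS-washed, fixed overnight in 70% ethanol at −20 °C, RNase A 30 µg/ml 1 h RT, propidium iodide 16.7 µg/ml 30 min dark; DNA content by flow cytometry, phase percentages including subG1 reported.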
A general note: In flow cytometry, cells or beads pass a laser one at a time.

In experiment [2] the test system is HeLa. Put plainly: Cell cycle arrest in human HeLa cells assessed as accumulation at S phase at 21 uM after 48 hrs by propidium iodide staining -based flow cytometry (reference value: 26.3 %). The format is functional. An outline of the steps: as §1
Experiment [3] deals with HeLa. In words: Cell cycle arrest in human HeLa cells assessed as accumulation at subG1 phase at 21 uM after 48 hrs by propidium iodide staining -based flow cytometry (reference value: 8.5 %). The format is functional. An outline of the steps:
as §1

Experiment [4] relates to HeLa. Put plainly: Induction of reactive oxygen species generation in human HeLa cells at 7 uM after 6 hrs by FACS analysis. The format is functional, cell-based. An outline of the steps:
(§2)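 Logarithmically growing HeLa cells were preloaded with 10 µM CM-H2DCFDA for 1 h. They were then exposed to 7, 20 or 40 µM for 8 h, or to 7 µM for 2, 4 or 6 h. Cells were trypsinized, fixed in cold 80% methanol, resuspended in PBS and read for fluorescence by flow cytometry. The positive control was 0.01% H2O2 for 30 min.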

The test system of experiment [5] is HeLa. In words: Induction of apoptotis in human HeLa cells assessed as cleavage of procaspase 8 at 7 uM after 48 hrs by Western blot analysis. It counts as functional, cell-based. In short, it runs like this: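 HeLa cells were treated for 48 h at 7 µM and analysed by Western blot (10% SDS gels, nitrocellulose, HRP secondary, ECL, ERK2 loading control) for cleavage of apoptotic proteins. Antibodies: anti-PARP 1:4000; anti-caspase-3 and anti-caspase-8 1:1000; rabbit polyclonal anti-caspase-9 1:1000.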

Experiment [6] has as its system HeLa. Put plainly: Cell cycle arrest in human HeLa cells assessed as accumulation at S phase at 0.78 uM after 48 hrs by propidium iodide staining -based flow cytometry (reference value: 26.3 %). It counts as functional. In short, it runs like this:
as §1

Experiment [7] deals with HeLa. In words: Cell cycle arrest in human HeLa cells assessed as accumulation at G2/M phase at 7 uM after 72 hrs by propidium iodide staining -based flow cytometry (reference value: 9.7 %). It counts as functional. An outline of the steps: as §1
Experiment [8] deals with HeLa. Put plainly: Cell cycle arrest in human HeLa cells assessed as accumulation at G0/G1 phase at 7 uM after 48 hrs by propidium iodide staining -based flow cytometry (reference value: 63.8 %). It counts as functional. An outline of the steps: as §1
Experiment [9] deals with HeLa. In words: Cell cycle arrest in human HeLa cells assessed as accumulation at G2/M phase at 7 uM after 48 hrs by propidium iodide staining -based flow cytometry (reference value: 9.9 %). It counts as functional. In short, it runs like this: as §1
Experiment [10] deals with HeLa. In words: Induction of reactive oxygen species generation in human HeLa cells after 8 hrs by FACS analysis. It counts as functional, cell-based. An outline of the steps: as §2
Experiment [11] has as its system HeLa. Put plainly: Induction of ER stress in human HeLa cells assessed as expression of CHOP and Grp78.
Experiment [12] has as its system HeLa. In words: Cell cycle arrest in human HeLa cells assessed as accumulation at G2/M phase at 7 uM after 24 hrs by propidium iodide staining -based flow cytometry (reference value: 11.7 %). The format is functional. An outline of the steps:
as §1

Experiment [13] has as its system HeLa. Put plainly: Cell cycle arrest in human HeLa cells assessed as accumulation at G0/G1 phase at 21 uM after 24 hrs by propidium iodide staining -based flow cytometry (reference value: 60.6 %). It counts as functional. In short, it runs like this:
as §1

In experiment [14] the test system is HeLa. In words: Cell cycle arrest in human HeLa cells assessed as accumulation at G2/M phase at 0.78 uM after 48 hrs by propidium iodide staining -based flow cytometry (reference value: 9.9 %). The format is functional. An outline of the steps: as §1
Experiment [15] relates to SW480. In words: Cytotoxicity against human SW480 cells after 72 hrs by MTT assay. The format is functional, cell-based. The following applies: SW480, 72 h. In short, it runs like this: (§3)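 MTT assay: 3000 cells/well seeded, compound added next day, each concentration in quadruplicate, 72 h at 37 °C; medium replaced with 20 µg MTT/well for 4 h, formazan dissolved in DMSO, OD 545 nm. […] Fibroblasts: normal skin fibroblasts from donor, DMEM/10% FBS, used at 32 and 36 population doublings.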
A general note: Tetrazolium assays rely on reduction of a dye to a coloured formazan, in cell work by metabolically active cells.

Experiment [16] concerns SW-620. In words: Cytotoxicity against human SW620 cells after 72 hrs by MTT assay. The following applies: SW-620, 72 h. It counts as functional, cell-based. An outline of the steps:
as §3

Activity calls are given as the source filed them. No cut-off for these calls is given here.

Regarding `CC(=O)N(/N=N/c1ccc([N+](=O)[O-])cc1Cl)c1ccc([N+](=O)[O-])cc1Cl`, the Activity is 10.5% in experiment [1]; 15.2% in [2]; 46.5% in [3]; 18.5% in [6]; 7.6% in [7]; 76.2% in experiment [8]. Further, the Activity is 9.6% in experiment [9]; “Dose-dependent effect” in [10]; 10% in experiment [12]; 69.3% in experiment [13]; 7% in experiment [14]. For the same molecule, the outcome in experiment [4], in experiment [5] and in experiment [11] was Active. In addition, the IC50 in [15] is 530 nM; in experiment [16], 450 nM.

Usually IC50 stands for the concentration that gives 50% inhibition. A higher IC50 goes with lower potency.
